Laboratory results published in ChEMBL document CHEMBL1124397, “A novel class of "GABAergic" agents: 1-aryl-3-(aminoalkylidene)oxindoles” (J Med Chem, 1989).

Experiments:
[1] = Toxicity measured in mouse by subcutaneous administration; type: organism-based; details: in vivo, sc
Method in brief: (§1)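 Mouse LD50 in mg/kg after sc or ip dosing, by the route named in each line.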

[2] = Toxicity was measured in mouse by intraperitoneal administration; value ranges from 3.2-10; details: in vivo, ip; method in brief: as §1
Mus musculus [3] = assay: Activity tested to antagonise cyclic GMP after administration of isoniazid in mouse brain; type: functional
Mus musculus [4] = assay: Activity to antagonise mercaptopropionic acid (MPA) induced convulsions in mouse after subcutaneous administration; type: functional; details: sc
Method in brief: (§2)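 Male Swiss CD mice (17–21 g), fasted 18 h, in groups of five. […] One hour later MPA 32 mg/kg ip. Protection meant no convulsions during 10 min of observation.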

Mus musculus [5] = assay: Compound was tested for enhancement of [3H]Flunitrazepam ([3H]FNP) binding to mouse brain after intraperitoneal administration at a dose of 32uM/kg, expressed as percent of control; type: functional
Method in brief: (§3)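 Mice in groups of five received test compound or vehicle ip 1 h before 200 μCi/kg [3H]FNP iv and were killed 20 min later. Brains were homogenized in 40 volumes of ice-cold 50 mM Tris-HCl pH 7.7. Triplicate 1.0-mL samples were filtered on glass fiber, washed with cold buffer and counted. Bound FNP is given as % of vehicle-treated mice.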

[6] = (§4) Toxicity was measured in mouse by intraperitoneal administration; details: in vivo, ip; method in brief: as §1
P23576 = assay: Administered at a dose 320 umol/kg intraperitoneally before [3H]Flunitrazepam ([3H]-FNP) in mouse brain expressed as percent of control; type: functional, tissue-based; method in brief: as §3
Sequence of P23576 (P23576 whole entry): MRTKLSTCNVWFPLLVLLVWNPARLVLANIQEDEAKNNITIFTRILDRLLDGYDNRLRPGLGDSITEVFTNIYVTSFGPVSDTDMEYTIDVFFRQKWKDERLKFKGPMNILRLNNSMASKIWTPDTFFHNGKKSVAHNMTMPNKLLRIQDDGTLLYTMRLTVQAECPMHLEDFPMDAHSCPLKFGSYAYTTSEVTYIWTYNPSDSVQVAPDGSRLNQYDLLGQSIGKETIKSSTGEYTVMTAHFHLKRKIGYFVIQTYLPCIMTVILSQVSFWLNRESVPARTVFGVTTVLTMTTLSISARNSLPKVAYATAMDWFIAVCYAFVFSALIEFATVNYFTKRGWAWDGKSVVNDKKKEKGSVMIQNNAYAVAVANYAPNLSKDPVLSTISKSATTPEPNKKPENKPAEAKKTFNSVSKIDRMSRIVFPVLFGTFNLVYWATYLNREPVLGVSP

Mus musculus [7] = assay: Compound was tested for enhancement of [3H]flunitrazepam ([3H]-FNP) binding to mouse brain after intraperitoneal administration at a dose of 100uM/kg, expressed as percent of control; type: functional; method in brief: as §3
Mus musculus [8] = assay: Compound was tested for enhancement of [3H]Flunitrazepam ([3H]FNP) binding to mouse brain after intraperitoneal administration at a dose of 10 uM/kg, expressed as percent of control; type: functional; method in brief: as §3
Mus musculus [9] = assay: Activity to antagonise mercaptopropionic acid (MPA) induced convulsions in mouse after intraperitoneal administration; type: functional; details: ip
[10] = target: GABA-A receptor; anion channel (Rattus norvegicus) (UniProt O09028+P15431+P18506+P18508+P19969+P20236+P23574+P23576+P28471+P28473+P30191+P62813+P63079+P63138+Q91ZM7+Q9ES14); assay: Antagonism of mercaptopropionic acid (MPA) induced convulsions in mouse; type: functional, organism-based
Mus musculus [11] = assay: Activity to antagonise cyclic GMP after administration of isoniazid in mouse brain; value ranges from 0.1-0.3; type: functional
[12] = Ability to displace [3H]flunitrazepam ([3H]-FNP) binding to mouse brain after intraperitoneal administration at a dose 320 umol/kg; type: functional, organism-based; details: at 320 µmol/kg
Method in brief: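 Mice in groups of five got test agent or vehicle ip 1 h before iv [3H]FNP at 200 μCi/kg, then were killed 20 min later by cervical dislocation. Brains were frozen and homogenized in 40 volumes of ice-cold 50 mM Tris-HCl pH 7.7. Triplicate samples were filtered on glass fiber, washed with cold buffer and counted. Bound label is expressed as % of vehicle-treated mice.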

Mus musculus [13] = assay: Activity to antagonise cyclic GMP after administration of isoniazid in mouse brain; value ranges from 0.3-1; type: functional
Mus musculus [14] = assay: Ability to displace [3H]Flunitrazepam ([3H]FNP) binding to mouse brain after intraperitoneal administration at a dose 32uMl/kg, expressed as percent of control; type: functional; method in brief: as §3
Mus musculus [15] = assay: Compound was tested for enhancement of [3H]Flunitrazepam ([3H]-FNP) binding to mouse brain after intraperitoneal administration at a dose of 3.2uM/kg, expressed as percent of control; type: functional; method in brief: as §3
Mus musculus [16] = assay: Activity to antagonise mercaptopropionic acid (MPA) induced convulsions in mouse after subcutaneous administration; value ranges from 3.2-5.6; type: functional; details: sc; method in brief: as §2
Mus musculus [17] = assay: Compound was tested for enhancement of [3H]Flunitrazepam ([3H]FNP) binding to mouse brain after intraperitoneal administration at a dose of 1000uM/kg, expressed as percent of control; type: functional
Method in brief: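 Groups of five mice got the test compound or vehicle ip at the stated dose, 1 h (60 min) before iv [3H]FNP at 200 μCi/kg. Mice were killed by cervical dislocation 20 min after [3H]FNP. Brains were frozen, weighed and homogenized in 40 volumes ice-cold 50 mM Tris-HCl pH 7.7. Triplicate 1.0-mL samples were filtered on glass fiber and washed with cold buffer. Bound radioactivity was counted and expressed as % of vehicle-treated mice.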

Mus musculus [18] = assay: as §4; type: organism-based; details: in vivo, ip
Method in brief: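 Mice were dosed intraperitoneally and observed for 7 days after drug administration to estimate the LD50.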

Mus musculus [19] = assay: Activity to antagonise mercaptopropionic acid (MPA) induced convulsions in mouse after subcutaneous administration; the value ranges from 32-100; type: functional; details: sc; method in brief: as §2
Mus musculus [20] = assay: Ability to displace [3H]Flunitrazepam ([3H]-FNP) binding to mouse brain after intraperitoneal administration at a dose […]; type: functional

For `NCc1cc(O)no1` [MUSCIMOL], the LD50 [1] was 4.2 mg/kg, the LD50 [2] was 3.2 mg/kg and the ED50 (Mus musculus [3]) was 1.5 mg/kg. The ED50 (Mus musculus [4]) was 0.7 mg/kg.
`CN1CCC/C1=C1/C(=O)N(c2cccc(Cl)c2)c2ccccc21` showed a Control (Mus musculus [5]) of 105%, an LD50 [6] greater than 320 mg/kg and a Control (P23576) of 192%. It also gave an LD50 [1] greater than 1000 mg/kg, a Control (Mus musculus [7]) of 132% and a Control (Mus musculus [8]) of 105%. For the same molecule, the ED50 (Mus musculus [9]) was roughly 3.2 mg/kg and the ED50 [10] was greater than 100 mg/kg.
For `CN(C)/C=C1\C(=O)N(c2ccc(Cl)c(Cl)c2)c2ccccc21`, the ED50 (Mus musculus [11]) was 0.1 mg/kg, the ED50 [10] was greater than 100 mg/kg and the [3H]flunitrazepam binding [12] was 144%.
For `COc1ccc(N2C(=O)/C(=C3/CCCN3C)c3ccccc32)cc1`, the Control (Mus musculus [5]) was 125%, the LD50 [6] was greater than 320 mg/kg and the ED50 (Mus musculus [13]) was 1 mg/kg. It also gave a Control (P23576) of 211%, an LD50 [1] greater than 1000 mg/kg and a Control (Mus musculus [7]) of 192%. For the same molecule, the ED50 (Mus musculus [9]) was roughly 3.2 mg/kg, the Control (Mus musculus [14]) was 103% and the Control (Mus musculus [15]) was 105%. It also gave an ED50 (Mus musculus [16]) of 5.6 mg/kg.
Work on `CCCC(CCC)C(=O)[O-].[Na+]` [VALPROATE SODIUM] yielded an LD50 [6] greater than 1000 mg/kg, an LD50 [1] greater than 1000 mg/kg and an ED50 [10] of 212 mg/kg. It also gave a Control (Mus musculus [17]) of 128%.
`CCCCNc1c(C(=O)OCC)c(C)nc2c1cnn2CC` [TRACAZOLATE] showed an ED50 (Mus musculus [3]) of roughly 3 mg/kg, an ED50 (Mus musculus [18]) greater than 1000 mg/kg and an ED50 (Mus musculus [4]) greater than 100 mg/kg.
`COc1cccc(N2C(=O)/C(=C3/CCCN3C)c3ccccc32)c1` gave a Control (P23576) of 214% and an ED50 (Mus musculus [19]) of 100 mg/kg.
Molecule `CN1C(=O)CN=C(c2ccccc2)c2cc(Cl)ccc21` [DIAZEPAM] has a Control (Mus musculus [20]) of 66%, an ED50 (Mus musculus [3]) of less than 0.9 mg/kg and an ED50 [10] of 0.7 mg/kg.
